According to ChEMBL document CHEMBL3272198, “Preparation and in vitro antifungal activities of some quinolizidine derived hemiaminals and beta-tert-amino sulfides” (1976):
Activity calls are given as the source filed them. The calls are words filed in the database; no cut-off is given here.

Assays:
Format in all cases: functional
[1] = tested on: Histoplasma capsulatum; experiment: Antifungal activity against Histoplasma capsulatum Darling isolate 1106 at 80 ug/ml after 3 weeks (reference value: 31 mm)
[2] = tested on: Histoplasma capsulatum; experiment: Antifungal activity against Histoplasma capsulatum Darling isolate 1106 at 60 ug/ml after 1 week (reference value: 14 mm)
[3] = tested on: Blastomyces dermatitidis; experiment: Antifungal activity against Blastomyces dermatitidis Gilchrist & Stokes isolate 1107 at 60 ug/ml after 2 weeks (reference value: 35 mm); settings: Gilchrist & Stokes isolate 1107, 336 h, read-out: DIZ
Method in brief: (§1)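 Mycelial phase grown on Sabouraud dextrose agar at 25°C. Agar pH was set to 6 before the test solution was added and was 5.0-5.5 after. Test solutions contained HOAc and Me2SO, and solvent and blank controls were included. Each quadrant was center-inoculated with a 2 × 2 mm piece of a 2-week-old mycelial culture. Colony diameter was measured weekly for 3 weeks and reported as total increments (mm). Duplicates were run.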

[4] = tested on: Blastomyces dermatitidis; experiment: Antifungal activity against Blastomyces dermatitidis Gilchrist & Stokes isolate 1099 at 20 ug/ml after 1 week (reference value: 14 mm); settings: Gilchrist & Stokes isolate 1099, 168 h, read-out: DIZ; method in brief: as §1
[5] = tested on: Histoplasma capsulatum; experiment: Antifungal activity against Histoplasma capsulatum Darling isolate 1106 at 40 ug/ml after 2 weeks (reference value: 25 mm)
[6] = tested on: Histoplasma capsulatum; experiment: Antifungal activity against Histoplasma capsulatum Darling isolate 1098 at 20 ug/ml after 1 week (reference value: 12 mm); settings: Darling isolate 1098, 168 h, read-out: DIZ
[7] = tested on: Blastomyces dermatitidis; experiment: Antifungal activity against Blastomyces dermatitidis Gilchrist & Stokes isolate 1099 at 10 ug/ml after 1 week (reference value: 14 mm); settings: Gilchrist & Stokes isolate 1099, 168 h, read-out: DIZ; method in brief: as §1
[8] = tested on: Histoplasma capsulatum; experiment: Antifungal activity against Histoplasma capsulatum Darling isolate 1098 at 20 ug/ml after 2 weeks (reference value: 21 mm); settings: Darling isolate 1098, 336 h, read-out: DIZ
[9] = tested on: Blastomyces dermatitidis; experiment: Antifungal activity against Blastomyces dermatitidis Gilchrist & Stokes isolate 1099 at 10 ug/ml after 3 weeks (reference value: 34 mm); settings: Gilchrist & Stokes isolate 1099, 504 h, read-out: DIZ; method in brief: as §1
[10] = tested on: Blastomyces dermatitidis; experiment: Antifungal activity against Blastomyces dermatitidis Gilchrist & Stokes isolate 1099 at 80 ug/ml after 3 weeks (reference value: 34 mm); settings: Gilchrist & Stokes isolate 1099, 504 h, read-out: DIZ; method in brief: as §1
[11] = tested on: Blastomyces dermatitidis; experiment: Antifungal activity against Blastomyces dermatitidis Gilchrist & Stokes isolate 1107 at 100 ug/ml after 2 weeks (reference value: 35 mm); method in brief: as §1
[12] = tested on: Blastomyces dermatitidis; experiment: Antifungal activity against Blastomyces dermatitidis Gilchrist & Stokes isolate 1099 at 10 ug/ml after 2 weeks (reference value: 27 mm); settings: Gilchrist & Stokes isolate 1099, 336 h, read-out: DIZ; method in brief: as §1
[13] = tested on: Blastomyces dermatitidis; experiment: Antifungal activity against Blastomyces dermatitidis Gilchrist & Stokes isolate 1107 at 80 ug/ml after 3 weeks (reference value: 40 mm); settings: Gilchrist & Stokes isolate 1107, 504 h, read-out: DIZ; method in brief: as §1
[14] = tested on: Blastomyces dermatitidis; experiment: Antifungal activity against Blastomyces dermatitidis Gilchrist & Stokes isolate 1099 at 80 ug/ml after 1 week (reference value: 14 mm)
[15] = tested on: Histoplasma capsulatum; experiment: Antifungal activity against Histoplasma capsulatum Darling isolate 1098 at 80 ug/ml after 1 week (reference value: 12 mm)
[16] = tested on: Blastomyces dermatitidis; experiment: Antifungal activity against Blastomyces dermatitidis Gilchrist & Stokes isolate 1107 at 40 ug/ml after 1 week (reference value: 20 mm)
[17] = tested on: Histoplasma capsulatum; experiment: Antifungal activity against Histoplasma capsulatum Darling isolate 1106 at 60 ug/ml after 3 weeks (reference value: 31 mm)
[18] = tested on: Blastomyces dermatitidis; experiment: Antifungal activity against Blastomyces dermatitidis Gilchrist & Stokes isolate 1099 at 100 ug/ml after 2 weeks (reference value: 27 mm)
[19] = tested on: Blastomyces dermatitidis; experiment: Antifungal activity against Blastomyces dermatitidis Gilchrist & Stokes isolate 1107 at 10 ug/ml after 3 weeks (reference value: 40 mm); settings: Gilchrist & Stokes isolate 1107, 504 h, read-out: DIZ; method in brief: as §1
[20] = tested on: Histoplasma capsulatum; experiment: Antifungal activity against Histoplasma capsulatum Darling isolate 1106 at 40 ug/ml after 1 week (reference value: 14 mm)
[21] = tested on: Histoplasma capsulatum; experiment: Antifungal activity against Histoplasma capsulatum Darling isolate 1098 at 10 ug/ml after 3 weeks (reference value: 28 mm); settings: Darling isolate 1098, 504 h, read-out: DIZ
[22] = tested on: Histoplasma capsulatum; experiment: Antifungal activity against Histoplasma capsulatum Darling isolate 1098 at 10 ug/ml after 1 week (reference value: 12 mm); settings: Darling isolate 1098, 168 h, read-out: DIZ
[23] = tested on: Histoplasma capsulatum; experiment: Antifungal activity against Histoplasma capsulatum Darling isolate 1106 at 100 ug/ml after 1 week (reference value: 14 mm)
[24] = tested on: Blastomyces dermatitidis; experiment: Antifungal activity against Blastomyces dermatitidis Gilchrist & Stokes isolate 1107 at 100 ug/ml after 1 week (reference value: 20 mm)
[25] = tested on: Histoplasma capsulatum; experiment: Antifungal activity against Histoplasma capsulatum Darling isolate 1098 at 60 ug/ml after 2 weeks (reference value: 21 mm); settings: Darling isolate 1098, 336 h, read-out: DIZ
[26] = tested on: Histoplasma capsulatum; experiment: Antifungal activity against Histoplasma capsulatum Darling isolate 1098 at 60 ug/ml after 3 weeks (reference value: 28 mm); settings: Darling isolate 1098, 504 h, read-out: DIZ
[27] = tested on: Histoplasma capsulatum; experiment: Antifungal activity against Histoplasma capsulatum Darling isolate 1098 at 40 ug/ml after 1 week (reference value: 12 mm); settings: Darling isolate 1098, 168 h, read-out: DIZ
[28] = tested on: Histoplasma capsulatum; experiment: Antifungal activity against Histoplasma capsulatum Darling isolate 1106 at 10 ug/ml after 3 weeks (reference value: 31 mm); settings: Darling isolate 1106, 504 h, read-out: DIZ
[29] = tested on: Histoplasma capsulatum; experiment: Antifungal activity against Histoplasma capsulatum Darling isolate 1098 at 80 ug/ml after 2 weeks (reference value: 21 mm)
[30] = tested on: Blastomyces dermatitidis; experiment: Antifungal activity against Blastomyces dermatitidis Gilchrist & Stokes isolate 1099 at 80 ug/ml after 2 weeks (reference value: 27 mm)
[31] = tested on: Blastomyces dermatitidis; experiment: Antifungal activity against Blastomyces dermatitidis Gilchrist & Stokes isolate 1099 at 40 ug/ml after 1 week (reference value: 14 mm)
[32] = tested on: Blastomyces dermatitidis; experiment: Antifungal activity against Blastomyces dermatitidis Gilchrist & Stokes isolate 1099 at 60 ug/ml after 1 week (reference value: 14 mm)
[33] = tested on: Histoplasma capsulatum; experiment: Antifungal activity against Histoplasma capsulatum Darling isolate 1106 at 20 ug/ml after 2 weeks (reference value: 25 mm); settings: Darling isolate 1106, 336 h, read-out: DIZ
[34] = tested on: Blastomyces dermatitidis; experiment: Antifungal activity against Blastomyces dermatitidis Gilchrist & Stokes isolate 1099 at 100 ug/ml after 1 week (reference value: 14 mm)
[35] = tested on: Blastomyces dermatitidis; experiment: Antifungal activity against Blastomyces dermatitidis Gilchrist & Stokes isolate 1107 at 80 ug/ml after 1 week (reference value: 20 mm)
[36] = tested on: Blastomyces dermatitidis; experiment: Antifungal activity against Blastomyces dermatitidis Gilchrist & Stokes isolate 1107 at 40 ug/ml after 3 weeks (reference value: 40 mm); settings: Gilchrist & Stokes isolate 1107, 504 h, read-out: DIZ; method in brief: as §1
[37] = tested on: Blastomyces dermatitidis; experiment: Antifungal activity against Blastomyces dermatitidis Gilchrist & Stokes isolate 1107 at 10 ug/ml after 2 weeks (reference value: 35 mm); settings: Gilchrist & Stokes isolate 1107, 336 h, read-out: DIZ; method in brief: as §1
[38] = tested on: Histoplasma capsulatum; experiment: Antifungal activity against Histoplasma capsulatum Darling isolate 1098 at 10 ug/ml after 2 weeks (reference value: 21 mm); settings: Darling isolate 1098, 336 h, read-out: DIZ
[39] = tested on: Blastomyces dermatitidis; experiment: Antifungal activity against Blastomyces dermatitidis Gilchrist & Stokes isolate 1107 at 20 ug/ml after 1 week (reference value: 20 mm); settings: Gilchrist & Stokes isolate 1107, 168 h, read-out: DIZ; method in brief: as §1

## C[C@@H]1CC[C@@H](c2ccoc2)N2C(O)[C@@](C)(Sc3ccccc3)CC[C@@H]12 (some centres undefined)
[1]
  Activity: Active
[2]
  Activity: Active
[3]
  zone of inhibition at 60 µg/mL: 10 mm
[4]
  zone of inhibition at 20 µg/mL: 7 mm
[5]
  Activity: inactive
[6]
  zone of inhibition at 20 µg/mL: 8 mm
[7]
  zone of inhibition at 10 µg/mL: 12 mm
[8]
  zone of inhibition at 20 µg/mL: 14 mm
[9]
  zone of inhibition at 10 µg/mL: 27 mm
[10]
  zone of inhibition at 80 µg/mL: 4 mm
[11]
  Activity: Active
[12]
  zone of inhibition at 10 µg/mL: 20 mm
[13]
  zone of inhibition at 80 µg/mL: 7 mm
[14]
  Activity: Active
[15]
  Activity: Active
[16]
  Activity: inactive
[17]
  Activity: Active
[18]
  Activity: Active
[19]
  zone of inhibition at 10 µg/mL: 32 mm
[20]
  Activity: inactive
[21]
  zone of inhibition at 10 µg/mL: 25 mm
[22]
  zone of inhibition at 10 µg/mL: 10 mm
[23]
  Activity: Active
[24]
  Activity: Active
[25]
  zone of inhibition at 60 µg/mL: 2 mm
[26]
  zone of inhibition at 60 µg/mL: 8 mm
[27]
  zone of inhibition at 40 µg/mL: 6 mm
[28]
  zone of inhibition at 10 µg/mL: 25 mm
[29]
  Activity: Active
[30]
  Activity: Active
[31]
  Activity: inactive
[32]
  Activity: Active
[33]
  zone of inhibition at 20 µg/mL: 11 mm
[34]
  Activity: Active
[35]
  Activity: Active
[36]
  zone of inhibition at 40 µg/mL: 18 mm
[37]
  zone of inhibition at 10 µg/mL: 26 mm
[38]
  zone of inhibition at 10 µg/mL: 19 mm
[39]
  zone of inhibition at 20 µg/mL: 7 mm
